Assays:
[1] = molecular target: Glycogen synthase kinase-3 alpha/beta (Sus scrofa); assay: Inhibition of glycogen synthase kinase-3-alpha/beta (GSK-3-alpha/beta) in porcine brain relative to indirubin
[2] = molecular target: Cyclin-dependent kinase 5/CDK5 activator 1 (Homo sapiens, UniProt Q00535); assay: Inhibitory activity against Cyclin-dependent kinase 5-p35nck5a; type: protein-complex assay
In short: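 Recombinant mammalian CDK5 and p25 (truncated p35 activator), each expressed in E. coli as a GST fusion, purified on glutathione-agarose and mixed in equal amounts. IC50 from dose-response curves.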

[3] = molecular target: Glycogen synthase kinase-3 alpha/beta (Sus scrofa); assay: Inhibitory activity against GSK-3-alpha/beta from porcine brain
[4] = molecular target: Cyclin-dependent kinase 1/cyclin B (Marthasterias glacialis); assay: Inhibitory activity against cyclin dependent kinase 1-cyclinB from starfish (Marthasterias glacialis) oocytes

Cyclin-dependent kinase 5/CDK5 activator 1, sequence (Q00535 whole entry, the tested form may be a part): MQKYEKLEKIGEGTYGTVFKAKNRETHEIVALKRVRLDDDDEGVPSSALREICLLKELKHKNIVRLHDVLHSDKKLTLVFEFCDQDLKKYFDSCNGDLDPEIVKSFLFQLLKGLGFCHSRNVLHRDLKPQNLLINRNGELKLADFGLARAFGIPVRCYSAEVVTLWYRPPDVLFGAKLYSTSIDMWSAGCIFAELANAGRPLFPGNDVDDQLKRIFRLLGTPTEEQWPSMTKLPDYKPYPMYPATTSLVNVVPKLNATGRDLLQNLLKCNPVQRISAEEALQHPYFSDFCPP
Cyclin-dependent kinase 5/CDK5 activator 1, sequence (Q15078 whole entry, further chain, the tested form may be a part): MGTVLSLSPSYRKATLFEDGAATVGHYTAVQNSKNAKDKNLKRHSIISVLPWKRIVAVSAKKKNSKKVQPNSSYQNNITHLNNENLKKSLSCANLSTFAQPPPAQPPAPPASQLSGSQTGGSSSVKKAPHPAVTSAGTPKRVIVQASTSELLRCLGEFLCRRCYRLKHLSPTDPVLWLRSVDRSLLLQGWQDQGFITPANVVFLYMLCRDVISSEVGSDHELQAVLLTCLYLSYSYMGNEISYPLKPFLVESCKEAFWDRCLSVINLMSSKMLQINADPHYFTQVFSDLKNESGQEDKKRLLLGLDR

| SMILES | IC50 [1] [µM] | IC50 [2] [µM] | IC50 [3] [µM] | IC50 [4] [µM] |
| --- | --- | --- | --- | --- |
| Cc1ccc2[nH]c(O)c(C3=Nc4ccccc4C3=O)c2c1 | 0.062 |  |  |  |
| CO/N=C1/C(c2c(O)[nH]c3ccccc23)=Nc2ccccc21 |  | 0.4 |  |  |
| O=C1C(c2c(O)[nH]c3cc(Br)ccc23)=Nc2cc(Br)ccc21 |  | > 100 | 4.5 | > 100 |
| O=Nc1c(-c2c(O)[nH]c3cc(Br)c([N+](=O)[O-])cc23)[nH]c2ccccc12 |  | 0.15 |  |  |
| O=C1C(c2c(O)[nH]c3cc(F)ccc23)=Nc2ccccc21 |  | 1 |  |  |
| O=Nc1c(-c2c(O)[nH]c3cc(Cl)ccc23)[nH]c2ccccc12 |  | 0.1 | 0.02 | 0.65 |
| Cn1c(O)c(-c2[nH]c3ccccc3c2N=O)c2ccc(Br)cc21 |  | > 100 | > 100 | 92 |
| Cc1cc2c(C3=Nc4ccccc4C3=O)c(O)[nH]c2cc1Br |  | 60 | 0.025 | 30 |
| O=C1C(c2c(O)[nH]c3ccc(Br)cc23)=Nc2ccccc21 | 0.055 |  |  |  |
| O=C1C(c2c(O)[nH]c3ccccc23)=Nc2ccc(Br)cc21 | 0.35 |  |  |  |
| O=C1C(c2c(O)[nH]c3ccc([N+](=O)[O-])cc23)=Nc2ccccc21 | 0.042 |  |  |  |
| CC(=O)O/N=C1/C(c2c(O)[nH]c3cc(Cl)ccc23)=Nc2ccccc21 |  | 0.2 | 0.017 | 30 |
| O=Nc1c(-c2c(O)[nH]c3cc(F)ccc23)[nH]c2ccccc12 |  | 0.15 | 0.13 | 0.32 |
| O=C1C(c2c(O)[nH]c3cc(I)ccc23)=Nc2ccccc21 |  | 5.3 | 0.055 | 1.6 |
| Cn1c(O)c(C2=Nc3ccccc3C2=O)c2ccc(Br)cc21 |  | > 100 | > 100 | > 100 |
| C=Cc1ccc2c(C3=Nc4ccccc4C3=O)c(O)[nH]c2c1 |  | 2.4 | 0.24 | 4.2 |
| Cc1cc2c(-c3[nH]c4ccccc4c3N=O)c(O)[nH]c2cc1Br |  | 0.13 |  |  |
| O=C1C(c2c(O)[nH]c3cccc(Cl)c23)=Nc2ccccc21 |  | 10 | > 100 | 10 |
| O=C1C(c2c(O)[nH]c3ccc(Br)cc23)=Nc2ccc(Br)cc21 | 0.25 |  |  |  |
| CC(=O)O/N=C1/C(c2c(O)[nH]c3ccccc23)=Nc2ccccc21 |  | 0.7 |  |  |
| O=C1C(c2c(O)[nH]c3cc(Br)ccc23)=Nc2ccccc21 |  | 53 |  |  |

| SMILES | IC50 [1] [µM] | IC50 [2] [µM] | IC50 [3] [µM] | IC50 [4] [µM] |
| --- | --- | --- | --- | --- |
| O=Nc1c(-c2c(O)[nH]c3cc(I)ccc23)[nH]c2ccccc12 |  | 0.3 |  |  |
| CC(=O)O/N=C1/C(c2c(O)[nH]c3cc(F)ccc23)=Nc2ccccc21 |  | 0.3 |  |  |
| CC(=O)O/N=C1/C(c2c(O)[nH]c3cc(I)ccc23)=Nc2ccccc21 |  | 1.3 | 0.013 | 2.2 |
| O=Nc1c(-c2c(O)[nH]c3ccccc23)[nH]c2cc(Br)ccc12 |  |  |  | 3 |
| CO/N=C1/C(c2c(O)[nH]c3cc(Br)ccc23)=Nc2ccccc21 |  | 2.2 | 0.03 | 3.7 |
| Cn1c(O)c(-c2[nH]c3ccccc3c2N=O)c2ccccc21 |  | > 100 |  | 73 |
| O=C1C(c2c(O)[nH]c3ccc(Cl)cc23)=Nc2ccccc21 | 0.05 |  |  |  |
| O=C1C(c2c(O)[nH]c3ccc(F)cc23)=Nc2ccccc21 | 0.078 |  |  |  |
| O=C1C(c2c(O)[nH]c3cc(Cl)c(Cl)cc23)=Nc2ccccc21 |  | 60 | 0.03 | 45 |
| O=C1C(c2c(O)[nH]c3ccccc23)=Nc2cc(Br)ccc21 |  | > 100 | 22 | > 100 |
| O=C1C(c2c(O)[nH]c3cc(Br)c([N+](=O)[O-])cc23)=Nc2ccccc21 |  | > 100 | 0.1 | > 100 |
| C=Cc1ccc2c(C3=Nc4ccccc4/C3=N\OC(C)=O)c(O)[nH]c2c1 |  | 0.4 | 0.065 | 1.6 |
| O=C1C(c2c(O)[nH]c3cc(Cl)ccc23)=Nc2ccccc21 |  | > 100 | 0.14 | > 100 |
| C=Cc1ccc2c(-c3[nH]c4ccccc4c3N=O)c(O)[nH]c2c1 |  | 0.42 | 0.06 | 1.2 |
| CC(=O)O/N=C1/C(=C2/C(=O)Nc3cc(Br)c([N+](=O)[O-])cc32)Nc2ccccc21 |  | 31 | 0.006 | 11 |
| CC(=O)O/N=C1/C(=C2/C(=O)Nc3cc(Br)c(C)cc32)Nc2ccccc21 |  | 30 | 0.007 | 31 |
| Cn1c(O)c(C2=Nc3ccccc3C2=O)c2ccccc21 |  | > 100 |  | > 100 |
| O=Nc1c(-c2c(O)[nH]c3cc(Br)ccc23)[nH]c2cc(Br)ccc12 |  | 1.3 | 0.12 | 17 |
| CC(=O)O/N=C1/C(=C2/C(=O)Nc3cc(Br)ccc32)Nc2ccccc21 [6-BROMOINDIRUBIN-3'-ACETOXIME] |  | 2.4 | 0.01 | 63 |
| CC(=O)O/N=C1/C(=C2/C(=O)Nc3cc(Cl)c(Cl)cc32)Nc2ccccc21 [INDIRUBIN 1] |  | 0.1 | 0.004 | 30 |
